Results from different studies.
Each line is one published result; the experiments were not run side by side.
Target: Serine/threonine-protein kinase TNNI3K (TNNI3K, Homo sapiens, UniProt Q59H18)
One construct used (Q59H18 1-835): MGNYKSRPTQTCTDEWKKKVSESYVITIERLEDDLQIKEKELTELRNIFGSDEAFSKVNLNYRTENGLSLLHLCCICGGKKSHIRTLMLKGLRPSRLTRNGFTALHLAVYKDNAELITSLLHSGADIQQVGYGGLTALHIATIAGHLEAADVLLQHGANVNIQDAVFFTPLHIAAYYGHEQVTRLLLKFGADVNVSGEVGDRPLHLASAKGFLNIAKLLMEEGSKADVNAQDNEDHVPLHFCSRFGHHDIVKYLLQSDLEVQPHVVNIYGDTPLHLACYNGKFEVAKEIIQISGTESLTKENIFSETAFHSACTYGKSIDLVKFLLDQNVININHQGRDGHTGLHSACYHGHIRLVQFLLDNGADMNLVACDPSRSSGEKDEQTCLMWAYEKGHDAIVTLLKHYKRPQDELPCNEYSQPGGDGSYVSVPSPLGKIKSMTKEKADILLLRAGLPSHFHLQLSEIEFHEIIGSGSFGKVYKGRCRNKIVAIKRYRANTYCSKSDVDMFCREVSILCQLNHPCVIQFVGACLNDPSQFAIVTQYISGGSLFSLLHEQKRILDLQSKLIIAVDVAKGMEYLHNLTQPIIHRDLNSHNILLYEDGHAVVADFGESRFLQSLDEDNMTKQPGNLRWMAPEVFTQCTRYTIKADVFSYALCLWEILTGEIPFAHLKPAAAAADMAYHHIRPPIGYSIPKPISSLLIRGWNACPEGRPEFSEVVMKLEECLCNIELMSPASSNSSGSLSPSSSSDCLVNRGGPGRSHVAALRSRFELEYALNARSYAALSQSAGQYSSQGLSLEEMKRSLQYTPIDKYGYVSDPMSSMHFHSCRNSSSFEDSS

Structure (SMILES)	observed	technique	concentration	remaining binding [%]
Cc1nc(N2CC[C@@H](O)C2)ncc1-c1cc(C(F)(F)F)cc2[nH]ncc12	cell-free assay	competition with immobilised ligand	1 µM	87
N[C@H]1CCN(c2nccc(-c3cnn4ncccc34)n2)C1	binding		1 µM	100
C=CC(=O)N1CCC(C(=O)NCC(=O)N2CCN(c3nc(-c4cnc(N)nc4C(F)F)nc(N4CCOCC4)n3)CC2)CC1	binding	competition with immobilised ligand	1 µM	100
Cc1c[nH]c2nccc(Oc3c(F)cc(Nc4cc(Cl)nc(N)n4)cc3F)c12	cell-free assay	competition with immobilised ligand	0.1 µM	98
CNC(=O)[C@@H]1CC[C@@H](n2c(-c3ccc4cnccc4c3)nc3ccc(C(=O)NCc4cccc(C(N)=O)c4)cc32)C1	binding	competition with immobilised ligand	1 µM	100
C[C@@H](c1ccc(-n2cnc3c(N)ncnc32)cc1)N1CCc2nn(C)c(Cc3ccccc3)c2C1=O	binding	competition with immobilised ligand	0.1 µM	88
COc1ccnn2ncc(-c3ccnc(N(C)C)n3)c12	binding		1 µM	93
COc1cnc(Nc2cccc(S(N)(=O)=O)c2)nc1N1CCN(c2ccccc2)CC1	binding	competition with immobilised ligand	1 µM	96
O=C(Nc1c[nH]nc1C(=O)NC1CCNCC1)c1cc(F)cc(F)c1	binding	competition with immobilised ligand	1 µM	95
C[C@H]1CCN(c2nccc(-c3cnn4ncccc34)n2)C1	binding		1 µM	100
O=C(c1ccc(Nc2ncc(Cl)c(-c3ccc(Cl)s3)n2)cc1)N1CCC(N2CCCC2)CC1	binding	competition with immobilised ligand	1 µM	50
FC(F)(F)Oc1cccc(-c2cnc3ccc(-c4ccncc4)nn23)c1	binding	competition with immobilised ligand	5 µM	91
COc1ccc2cc(OCC3(C(=O)O)CN(C(=O)c4ccc(F)cc4)C3)ccc2c1	cell-free assay	competition with immobilised ligand	1 µM	100
Nc1ncc2c(n1)-c1c([nH]c3ccc(C#CC4CC4)cc13)CCCC2	binding	competition with immobilised ligand	1 µM	94
CC1CCCN1c1nccc(-c2cnn3ncccc23)n1 (stereo not shown)	binding		1 µM	99
O=C(c1ccc(Nc2ncc(Cl)c(-c3cc4ccccc4s3)n2)cc1)N1CCC(N2CCCC2)CC1	binding	competition with immobilised ligand	1 µM	50
CCOC(=O)c1cc2cc(-c3cc(C(=O)NCc4ccc(C(=O)O)cc4)nn3C)ccc2[nH]1	cell-free assay	competition with immobilised ligand	0.1 µM	100
CN(c1nccc(-c2cnn3ncccc23)n1)C1CC1	binding		1 µM	84
Cc1noc([C@H]2C[C@@H](c3ccc(C(F)(F)F)cc3)CN(C(=O)N3CCS(=O)(=O)C3)C2)n1	cell-free assay	competition with immobilised ligand	1 µM	100
O=C(NCCCN1CCOCC1)c1ccc(Nc2ncc(Cl)c(-c3ccc(Cl)s3)n2)cc1	binding	competition with immobilised ligand	1 µM	78
c1cnn2ncc(-c3ccnc(N4CCC45COC5)n3)c2c1	binding		1 µM	100
O=C(NCCCC1CCCCC1)c1ccc(CNC(=O)c2cnn(-c3ccccc3)c2C(F)(F)F)cc1	cell-free assay	competition with immobilised ligand	0.1 µM	79
